Source: ChEMBL document CHEMBL4680175, “Sulfonamide-based ring-fused analogues for CAN508 as novel carbonic anhydrase inhibitors endowed with antitumor activity: Design, synthesis, and in vitro biological evaluation” (Eur J Med Chem, 2020)
Values belong to the compound of their own block, whether it stands above or below them. Active and inactive are the calls of the source. The rule behind the calls is not given here.

Key:
[1] = target: Cyclin-dependent kinase 2/cyclin E1 (Homo sapiens, UniProt P24941); test: Inhibition of CDK2/cyclin E (unknown origin) expressed in baculovirus infected Sf21 insect cells using histone H1 as substrate in presence of [gamma33P]ATP
[2] = target: Carbonic anhydrase 1 (Homo sapiens, UniProt P00915); test: Inhibition of recombinant human carbonic anhydrase 1 preincubated with enzyme for 15 mins by phenol red dye based stopped flow CO2 hydrase assay
Chain of Carbonic anhydrase 1 (P00915 whole entry, the tested form may be a part): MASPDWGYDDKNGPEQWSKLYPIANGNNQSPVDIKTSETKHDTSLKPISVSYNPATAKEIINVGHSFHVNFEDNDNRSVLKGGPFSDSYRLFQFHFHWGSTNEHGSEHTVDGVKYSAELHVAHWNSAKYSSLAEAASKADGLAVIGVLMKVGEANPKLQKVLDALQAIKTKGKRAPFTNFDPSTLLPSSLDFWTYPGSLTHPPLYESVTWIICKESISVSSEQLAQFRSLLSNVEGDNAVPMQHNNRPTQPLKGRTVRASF

[3] = target: CDK9/cyclin T1 (Homo sapiens, UniProt P50750); test: Inhibition of human full-length N-terminal GST/His6-tagged CDK9 (1 to 372 residues)/His6-tagged Cyclin-T1 (1 to 726 residues) expressed in sf9 cells using (YSPTSPS)2KK peptide as substrate in presence of [gamma33P]ATP
Chain of CDK9/cyclin T1 (O60563 whole entry, the tested form may be a part): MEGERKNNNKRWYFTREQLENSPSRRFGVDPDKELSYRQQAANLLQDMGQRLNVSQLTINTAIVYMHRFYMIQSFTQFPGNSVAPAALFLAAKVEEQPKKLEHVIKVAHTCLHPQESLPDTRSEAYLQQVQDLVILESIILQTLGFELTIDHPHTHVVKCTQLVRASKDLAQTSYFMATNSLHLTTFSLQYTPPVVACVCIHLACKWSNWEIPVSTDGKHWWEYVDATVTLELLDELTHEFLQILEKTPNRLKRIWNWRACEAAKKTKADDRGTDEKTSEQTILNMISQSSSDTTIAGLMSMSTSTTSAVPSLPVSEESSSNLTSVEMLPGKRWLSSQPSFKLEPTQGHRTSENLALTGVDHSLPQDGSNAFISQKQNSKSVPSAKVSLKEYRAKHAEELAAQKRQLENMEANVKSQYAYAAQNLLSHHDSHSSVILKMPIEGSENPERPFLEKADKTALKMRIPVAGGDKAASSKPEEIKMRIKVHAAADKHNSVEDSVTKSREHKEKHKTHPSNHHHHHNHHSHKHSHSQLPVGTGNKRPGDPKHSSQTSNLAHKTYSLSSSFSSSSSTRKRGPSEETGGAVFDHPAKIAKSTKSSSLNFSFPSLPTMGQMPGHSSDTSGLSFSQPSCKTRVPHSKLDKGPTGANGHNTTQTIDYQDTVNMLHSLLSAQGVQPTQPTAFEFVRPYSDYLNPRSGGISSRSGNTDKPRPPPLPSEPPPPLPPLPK
Chain of CDK9/cyclin T1 (P50750 whole entry, the tested form may be a part): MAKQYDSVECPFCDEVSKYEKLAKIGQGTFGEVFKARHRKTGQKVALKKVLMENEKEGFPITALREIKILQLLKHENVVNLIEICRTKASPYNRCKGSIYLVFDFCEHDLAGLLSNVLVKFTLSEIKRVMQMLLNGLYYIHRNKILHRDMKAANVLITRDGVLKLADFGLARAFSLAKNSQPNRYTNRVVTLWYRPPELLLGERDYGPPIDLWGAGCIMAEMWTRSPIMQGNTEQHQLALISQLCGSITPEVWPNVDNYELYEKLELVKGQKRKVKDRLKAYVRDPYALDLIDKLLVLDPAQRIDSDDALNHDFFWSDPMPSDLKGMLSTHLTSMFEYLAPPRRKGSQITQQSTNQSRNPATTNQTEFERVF

[4] = target: Carbonic anhydrase 2 (Homo sapiens, UniProt P00918); test: Inhibition of recombinant human carbonic anhydrase 2 preincubated with enzyme for 15 mins by phenol red dye based stopped flow CO2 hydrase assay
[5] = target: Carbonic anhydrase 12 (Homo sapiens, UniProt O43570); test: Inhibition of recombinant human carbonic anhydrase 12 preincubated with enzyme for 15 mins by phenol red dye based stopped flow CO2 hydrase assay
Chain of Carbonic anhydrase 12 (O43570 whole entry): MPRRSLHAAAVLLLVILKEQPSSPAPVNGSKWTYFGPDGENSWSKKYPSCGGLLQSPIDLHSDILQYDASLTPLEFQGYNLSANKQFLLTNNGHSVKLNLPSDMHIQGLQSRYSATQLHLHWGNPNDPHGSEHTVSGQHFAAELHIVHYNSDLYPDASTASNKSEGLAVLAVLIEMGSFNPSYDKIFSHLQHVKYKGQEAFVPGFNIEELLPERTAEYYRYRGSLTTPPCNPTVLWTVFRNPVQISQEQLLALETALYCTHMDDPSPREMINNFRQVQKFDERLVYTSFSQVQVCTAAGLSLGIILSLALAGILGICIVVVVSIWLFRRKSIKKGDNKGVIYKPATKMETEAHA

[6] = target: Carbonic anhydrase 9 (Homo sapiens, UniProt Q16790); test: Inhibition of recombinant human carbonic anhydrase 9 preincubated with enzyme for 15 mins by phenol red dye based stopped flow CO2 hydrase assay
[7] = system: SF-539; test: Antitumor activity against human SF539 cells assessed as cell growth inhibition at 10 uM incubated for 48 hrs by sulforhodamine B assay; type: functional; conditions: read-out: GI
In short: (§1)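 NCI Drug Evaluation Branch protocol: primary single-dose screen at 10 μM across a 57-line human cancer panel. Drug exposure is 48 h. Cell growth and viability are read by sulforhodamine B assay. Data are given as a mean graph of percent growth of treated cells and reported as percentage growth inhibition (GI%).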

[8] = system: SK-OV-3; test: Antitumor activity against human SK-OV-3 cells assessed as cell growth inhibition at 10 uM incubated for 48 hrs by sulforhodamine B assay; type: functional; conditions: read-out: GI; in short: as §1
[9] = system: SNB-75; test: Antitumor activity against human SNB-75 cells assessed as cell growth inhibition at 10 uM incubated for 48 hrs by sulforhodamine B assay; type: functional; conditions: read-out: GI
In short: (§2)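 NCI one-dose screen: 57-cell-line panel exposed at 10 μM for 48 h, Drug Evaluation Branch protocol. Growth and viability read by sulforhodamine B; data given as percent growth inhibition from the mean-graph of percent growth of treated cells.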

[10] = system: BT-549; test: Antitumor activity against human BT-549 cells assessed as cell growth inhibition at 10 uM incubated for 48 hrs by sulforhodamine B assay; type: functional; conditions: read-out: GI; in short: as §1
[11] = system: Hs-578T; test: Antitumor activity against human HS 578T cells assessed as cell growth inhibition at 10 uM incubated for 48 hrs by sulforhodamine B assay; type: functional; conditions: read-out: GI; in short: as §1
[12] = system: SK-MEL-2; test: Antitumor activity against human SK-MEL-2 cells assessed as cell growth inhibition at 10 uM incubated for 48 hrs by sulforhodamine B assay; type: functional; conditions: read-out: GI; in short: as §1
[13] = system: T47D; test: Antitumor activity against human T-47D cells assessed as cell growth inhibition at 10 uM incubated for 48 hrs by sulforhodamine B assay; type: functional; conditions: read-out: GI; in short: as §2
[14] = system: HOP-92; test: Antitumor activity against human HOP92 cells assessed as cell growth inhibition at 10 uM incubated for 48 hrs by sulforhodamine B assay; type: functional; conditions: read-out: GI; in short: as §1
[15] = system: NCI-H460; test: Antitumor activity against human NCI-H460 cells assessed as cell growth inhibition at 10 uM incubated for 48 hrs by sulforhodamine B assay; type: functional; conditions: read-out: GI; in short: as §1
[16] = system: RPMI-8226; test: Antitumor activity against human RPMI8226 cells assessed as cell growth inhibition at 10 uM incubated for 48 hrs by sulforhodamine B assay; type: functional; conditions: read-out: GI; in short: as §1
[17] = system: CCRF-CEM; test: Antitumor activity against human CCRF-CEM cells assessed as cell growth inhibition at 10 uM incubated for 48 hrs by sulforhodamine B assay; type: functional; conditions: read-out: GI; in short: as §1
[18] = system: SF-268; test: Antitumor activity against human SF268 cells assessed as cell growth inhibition at 10 uM incubated for 48 hrs by sulforhodamine B assay; type: functional; conditions: read-out: GI; in short: as §1
[19] = system: ACHN; test: Antitumor activity against human ACHN cells assessed as cell growth inhibition at 10 uM incubated for 48 hrs by sulforhodamine B assay; type: functional; conditions: read-out: GI; in short: as §1
[20] = system: RXF 393; test: Antitumor activity against human RXF 393 cells assessed as cell growth inhibition at 10 uM incubated for 48 hrs by sulforhodamine B assay; type: functional; conditions: read-out: GI; in short: as §1
[21] = system: NCI-H322M; test: Antitumor activity against human NCI-H322M cells assessed as cell growth inhibition at 10 uM incubated for 48 hrs by sulforhodamine B assay; type: functional; conditions: read-out: GI; in short: as §1
[22] = system: IGROV-1; test: Antitumor activity against human IGROV1 cells assessed as cell growth inhibition at 10 uM incubated for 48 hrs by sulforhodamine B assay; type: functional; conditions: read-out: GI; in short: as §1
[23] = system: OVCAR-3; test: Antitumor activity against human OVCAR-3 cells assessed as cell growth inhibition at 10 uM incubated for 48 hrs by sulforhodamine B assay; type: functional; conditions: read-out: GI; in short: as §1
[24] = system: HCT-15; test: Antitumor activity against human HCT15 cells assessed as cell growth inhibition at 10 uM incubated for 48 hrs by sulforhodamine B assay; type: functional; conditions: read-out: GI; in short: as §1
[25] = system: HCT-116; test: Antitumor activity against human HCT116 cells assessed as cell growth inhibition at 10 uM incubated for 48 hrs by sulforhodamine B assay; type: functional; conditions: read-out: GI; in short: as §1
[26] = system: UACC-62; test: Antitumor activity against human UACC-62 cells assessed as cell growth inhibition at 10 uM incubated for 48 hrs by sulforhodamine B assay; type: functional; conditions: read-out: GI; in short: as §2
[27] = system: NCI/ADR-RES; test: Antitumor activity against human NCI/ADR-RES cells assessed as cell growth inhibition at 10 uM incubated for 48 hrs by sulforhodamine B assay; type: functional, cell-based; in short: as §1
[28] = system: MDA-MB-231; test: Antitumor activity against human MDA-MB-231/ATCC cells assessed as cell growth inhibition at 10 uM incubated for 48 hrs by sulforhodamine B assay; type: functional; conditions: read-out: GI; in short: as §1
[29] = system: SR; test: Antitumor activity against human SR cells assessed as cell growth inhibition at 10 uM incubated for 48 hrs by sulforhodamine B assay; type: functional; conditions: read-out: GI; in short: as §2
[30] = system: MDA-MB-435; test: Antitumor activity against human MDA-MB-435 cells assessed as cell growth inhibition at 10 uM incubated for 48 hrs by sulforhodamine B assay; type: functional; conditions: read-out: GI; in short: as §1
[31] = system: M14; test: Antitumor activity against human M14 cells assessed as cell growth inhibition at 10 uM incubated for 48 hrs by sulforhodamine B assay; type: functional; conditions: read-out: GI; in short: as §1
[32] = system: 786-0; test: Antitumor activity against human 786-0 cells assessed as cell growth inhibition at 10 uM incubated for 48 hrs by sulforhodamine B assay; type: functional; conditions: read-out: GI; in short: as §1
[33] = system: KM12; test: Antitumor activity against human KM12 cells assessed as cell growth inhibition at 10 uM incubated for 48 hrs by sulforhodamine B assay; type: functional; conditions: read-out: GI; in short: as §1
[34] = system: SK-MEL-5; test: Antitumor activity against human SK-MEL-5 cells assessed as cell growth inhibition at 10 uM incubated for 48 hrs by sulforhodamine B assay; type: functional; conditions: read-out: GI; in short: as §1
[35] = system: LOX IMVI; test: Antitumor activity against human LOX IMVI cells assessed as cell growth inhibition at 10 uM incubated for 48 hrs by sulforhodamine B assay; type: functional; conditions: read-out: GI; in short: as §1
[36] = system: NCI-H522; test: Antitumor activity against human NCI-H522 cells assessed as cell growth inhibition at 10 uM incubated for 48 hrs by sulforhodamine B assay; type: functional; conditions: read-out: GI; in short: as §1
[37] = system: OVCAR-8; test: Antitumor activity against human OVCAR-8 cells assessed as cell growth inhibition at 10 uM incubated for 48 hrs by sulforhodamine B assay; type: functional; conditions: read-out: GI; in short: as §1
[38] = system: Malme-3M; test: Antitumor activity against human MALME-3M cells assessed as cell growth inhibition at 10 uM incubated for 48 hrs by sulforhodamine B assay; type: functional; conditions: read-out: GI; in short: as §1
[39] = system: UO-31; test: Antitumor activity against human UO-31 cells assessed as cell growth inhibition at 10 uM incubated for 48 hrs by sulforhodamine B assay; type: functional; conditions: read-out: GI; in short: as §2
[40] = system: SW-620; test: Antitumor activity against human SW620 cells assessed as cell growth inhibition at 10 uM incubated for 48 hrs by sulforhodamine B assay; type: functional; conditions: read-out: GI; in short: as §2
[41] = system: DU-145; test: Antitumor activity against human DU-145 cells assessed as cell growth inhibition at 10 uM incubated for 48 hrs by sulforhodamine B assay; type: functional; conditions: read-out: GI; in short: as §1
[42] = system: CAKI-1; test: Antitumor activity against human CAKI-1 cells assessed as cell growth inhibition at 10 uM incubated for 48 hrs by sulforhodamine B assay; type: functional; conditions: read-out: GI; in short: as §1
[43] = system: U-251; test: Antitumor activity against human U251 cells assessed as cell growth inhibition at 10 uM incubated for 48 hrs by sulforhodamine B assay; type: functional; conditions: read-out: GI; in short: as §2
[44] = system: SN12C; test: Antitumor activity against human SN12C cells assessed as cell growth inhibition at 10 uM incubated for 48 hrs by sulforhodamine B assay; type: functional; conditions: read-out: GI; in short: as §1
[45] = system: A498; test: Antitumor activity against human A498 cells assessed as cell growth inhibition at 10 uM incubated for 48 hrs by sulforhodamine B assay; type: functional; conditions: read-out: GI; in short: as §1

- IC50 [1]: 8000 nM
- Ki [2]: 768 nM
- IC50 [3]: > 12500 nM
- Ki [4]: 38.7 nM
- Ki [5]: 54.3 nM
- Ki [6]: 65 nM
Structure (SMILES): Nc1nn2c(-c3ccc(Br)cc3)ccnc2c1/N=N/c1ccc(S(N)(=O)=O)cc1

- IC50 [1]: > 12500 nM
- Ki [2]: 769 nM
- IC50 [3]: > 12500 nM
- Ki [4]: 33.8 nM
- Ki [5]: 18.6 nM
- Ki [6]: 28.4 nM
Structure (SMILES): Nc1nn2cc(-c3ccc(F)cc3)[nH]c2c1/N=N/c1ccc(S(N)(=O)=O)cc1
- inhibition of growth at 10 µM [7]: 27%
- inhibition of growth at 10 µM [8]: 26%
- inhibition of growth at 10 µM [9]: 44%
- inhibition of growth at 10 µM [10]: 26%
- inhibition of growth at 10 µM [11]: 33%
- inhibition of growth at 10 µM [12]: 30%
- inhibition of growth at 10 µM [13]: 22%
- inhibition of growth at 10 µM [14]: 25%
- inhibition of growth at 10 µM [15]: 41%
- inhibition of growth at 10 µM [16]: 27%
- inhibition of growth at 10 µM [17]: 33%
- inhibition of growth at 10 µM [18]: 23%
- inhibition of growth at 10 µM [19]: 48%
- inhibition of growth at 10 µM [20]: 40%
- inhibition of growth at 10 µM [21]: 58%
- inhibition of growth at 10 µM [22]: 38%
- inhibition of growth at 10 µM [23]: 21%
- inhibition of growth at 10 µM [24]: 40%
- inhibition of growth at 10 µM [25]: 37%
- inhibition of growth at 10 µM [26]: 29%
- Activity [27]: inactive
- inhibition of growth at 10 µM [28]: 25%
- inhibition of growth at 10 µM [29]: 33%
- inhibition of growth at 10 µM [30]: 22%
- inhibition of growth at 10 µM [31]: 35%
- inhibition of growth at 10 µM [32]: 32%
- inhibition of growth at 10 µM [33]: 27%
- inhibition of growth at 10 µM [34]: 23%
- inhibition of growth at 10 µM [35]: 36%
- inhibition of growth at 10 µM [36]: 45%
- inhibition of growth at 10 µM [37]: 21%
- inhibition of growth at 10 µM [38]: 42%
- inhibition of growth at 10 µM [39]: 42%
- inhibition of growth at 10 µM [40]: 23%
- inhibition of growth at 10 µM [41]: 30%
- inhibition of growth at 10 µM [42]: 53%
- inhibition of growth at 10 µM [43]: 24%
- inhibition of growth at 10 µM [44]: 31%
- inhibition of growth at 10 µM [45]: 60%

- IC50 [1]: 41700 nM
- Ki [2]: 271 nM
- IC50 [3]: > 12500 nM
- Ki [4]: 38.1 nM
- Ki [5]: 10.1 nM
- Ki [6]: 22 nM
Structure (SMILES): Nc1n[nH]c(N)c1/N=N/c1ccc(S(N)(=O)=O)cc1
